Source: ChEMBL document CHEMBL4613305, “Chiral Separation, X-ray Structure, and Biological Evaluation of a Potent and Reversible Dual Binding Site AChE Inhibitor” (ACS Med Chem Lett, 2020)

Key:
[1] = target: T1, Acetylcholinesterase (Homo sapiens, UniProt P22303); assay: Inhibition of human AChE using acetylthiocholineiodide as substrate measured for every 30 sec for 5 mins by Ellman's method
[2] = target: T2, Cholinesterase (Homo sapiens, UniProt P06276); assay: Inhibition of human BChE using butyrylthiocholineiodide as substrate measured for every 30 sec for 5 mins by Ellman's method
T2 sequence (P06276 whole entry): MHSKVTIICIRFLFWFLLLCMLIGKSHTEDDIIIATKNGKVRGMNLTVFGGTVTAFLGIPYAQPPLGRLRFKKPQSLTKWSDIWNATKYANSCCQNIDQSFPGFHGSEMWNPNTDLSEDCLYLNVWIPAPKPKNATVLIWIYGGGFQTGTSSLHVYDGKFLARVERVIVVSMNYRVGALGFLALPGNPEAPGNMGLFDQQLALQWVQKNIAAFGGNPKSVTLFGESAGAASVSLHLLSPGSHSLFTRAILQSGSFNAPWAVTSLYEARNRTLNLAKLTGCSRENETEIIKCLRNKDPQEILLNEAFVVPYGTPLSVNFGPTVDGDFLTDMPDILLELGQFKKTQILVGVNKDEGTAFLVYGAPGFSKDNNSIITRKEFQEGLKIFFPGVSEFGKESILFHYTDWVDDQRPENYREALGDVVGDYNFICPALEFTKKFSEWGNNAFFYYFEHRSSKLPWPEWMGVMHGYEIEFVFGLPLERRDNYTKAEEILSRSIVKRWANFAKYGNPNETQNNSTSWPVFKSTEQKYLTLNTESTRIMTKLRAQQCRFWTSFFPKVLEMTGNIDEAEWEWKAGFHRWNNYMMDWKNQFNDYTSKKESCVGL
In short: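 Values are mean ± SEM of three independent experiments.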

[3] = target: T1, Acetylcholinesterase; assay: Mixed type inhibition of human AChE using acetylthiocholineiodide as substrate measured for every 30 sec for 5 mins by Ellman's method
[4] = target: T2, Cholinesterase; assay: Inhibition of human BChE using butyrylthiocholineiodide as substrate at 10 uM measured for every 30 sec for 5 mins by Ellman's method relative to control
In short: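 Single-concentration test, reported as % inhibition at 10 μM. Values are mean ± SEM of three independent experiments.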

[5] = target: Cholinesterases; ACHE & BCHE (Homo sapiens) (UniProt P06276+P22303); assay: Selectivity index, ratio of IC50 for human BChE to IC50 for human AChE; assay type: protein assay
Cholinesterases; ACHE & BCHE (Homo sapiens), sequence (P06276 whole entry, looked up): as the sequence (P06276 whole entry) above
Cholinesterases; ACHE & BCHE (Homo sapiens), sequence (P22303 whole entry, looked up): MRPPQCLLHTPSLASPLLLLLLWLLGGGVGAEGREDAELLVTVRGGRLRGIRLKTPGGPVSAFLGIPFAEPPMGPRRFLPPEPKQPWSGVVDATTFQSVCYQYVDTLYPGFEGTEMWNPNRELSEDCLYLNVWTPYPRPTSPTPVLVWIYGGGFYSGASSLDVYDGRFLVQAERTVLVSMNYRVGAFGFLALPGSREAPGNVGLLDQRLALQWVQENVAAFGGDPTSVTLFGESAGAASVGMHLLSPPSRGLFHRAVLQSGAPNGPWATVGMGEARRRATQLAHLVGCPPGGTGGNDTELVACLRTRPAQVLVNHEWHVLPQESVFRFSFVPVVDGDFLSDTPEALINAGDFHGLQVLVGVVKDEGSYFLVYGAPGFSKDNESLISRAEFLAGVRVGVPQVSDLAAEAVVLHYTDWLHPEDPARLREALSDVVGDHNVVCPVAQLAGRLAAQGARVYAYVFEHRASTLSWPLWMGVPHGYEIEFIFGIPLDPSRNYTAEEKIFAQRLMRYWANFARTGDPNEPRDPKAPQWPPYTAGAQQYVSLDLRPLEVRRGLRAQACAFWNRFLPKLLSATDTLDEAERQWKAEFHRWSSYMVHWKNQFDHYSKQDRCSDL

[6] = Apparent permeability across basolateral to apical side in MDCK-MDR1 cells at 75 uM incubated for 2 hrs by UV-spectroscopy; assay type: ADME, cell-based, Canis lupus familiaris; details: dog
In short: (§1)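 MDCK-MDR1 monolayers expressing the P-gp efflux system. Apparent permeability (Papp) was measured in both directions: apical to basolateral, and basolateral to apical. Efflux ratio = Papp BL/Papp AP. Values are mean ± SEM of three independent experiments.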

[7] = Cytotoxicity against MDCK-MDR1 cells assessed as cell viability at 100 uM incubated for 24 hrs by MTT assay relative to control; assay type: ADME, cell-based, Canis lupus familiaris; details: dog, read-out: Activity
[8] = Efflux ratio of apparent permeability across basolateral to apical side to apical to basolateral side in MDCK-MDR1 cells at 75 uM incubated for 2 hrs by UV-spectroscopy; assay type: ADME, cell-based, Canis lupus familiaris; details: dog
In short: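 MDCK-MDR1 monolayers expressing the P-gp efflux system. Apparent permeability was measured in both directions, apical→basolateral and basolateral→apical. Efflux ratio calculated as Papp BL / Papp AP. Papp values are mean ± SEM of three independent experiments.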

[9] = Cytotoxicity against human HepG2 cells assessed as cell viability at 20 to 100 uM incubated for 2 hrs by MTT assay relative to control; assay type: cell-based; details: read-out: Activity
In short: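 HepG2 human liver cancer cells were exposed to 20–100 μM for 2 h. Viability was read by MTT reduction, expressed as % of untreated control cells in DMEM. Values are mean ± SEM of six replicates. Difference from control was tested by Student's t test (p < 0.01).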

[10] = Cytotoxicity against MDCK-MDR1 cells assessed as cell viability at 100 uM incubated for 72 hrs by MTT assay relative to control; assay type: ADME, cell-based, Canis lupus familiaris; details: dog, read-out: Activity
[11] = Apparent permeability across apical to basolateral side in MDCK-MDR1 cells at 75 uM incubated for 2 hrs by UV-spectroscopy; assay type: ADME, cell-based, Canis lupus familiaris; details: dog; in short: as §1
[12] = tested on: MDCK-MDR1; assay: Cytotoxicity against MDCK-MDR1 cells assessed as cell viability incubated for 72 hrs by MTT assay relative to control; assay type: ADME, cell-based; details: Canis lupus familiaris, MDCK-MDR1, 72 h
[13] = target: T1, Acetylcholinesterase; assay: Potency index, ratio of Ki of donepezil to Ki of compound for mixed type inhibition of human AChE using acetylthiocholineiodide as substrate measured for every 30 sec for 5 mins by Ellman's method

T1 sequence (P22303 whole entry): as the sequence (P22303 whole entry, looked up) above

Structure (SMILES) | IC50 [1] | IC50 [2] | Ki [3] | further results
COc1cc2cc(NC(=O)[C@H]3CCC[C@@H](NCc4ccccc4)C3)c(=O)oc2cc1OC | 380 nM | 2330 nM | 93.4 nM | 
COc1cc2cc(NC(=O)CCCNCc3ccccc3)c(=O)oc2cc1OC | 748 nM | 181 nM |  | 
COc1cc2cc(NC(=O)C3CCN(Cc4ccccc4)CC3)c(=O)oc2cc1OC | 223 nM |  |  | inhibition [4]: 21%
COc1cc2cc(NC(=O)[C@@H]3CCC[C@H](NCc4ccccc4)C3)c(=O)oc2cc1OC | 19.2 nM | 14100 nM | 19.1 nM | Ratio IC50 [5]: 730
COc1cc2cc(NC(=O)[C@H]3CCC[C@@H](NCc4ccccc4)C3)c(=O)oc2cc1OC (racemic) [listing 1 of 2 here] | 36.5 nM | 6250 nM | 46.6 nM | Papp B→A at 2 h, 75 µM [6]: 8.4 ×10⁻⁶ cm/s; viability at 24 h, 100 µM [7]: 60%; efflux ratio at 2 h, 75 µM [8]: 0.22; viability at 2 h, up to 100 µM [9]: 80 to 90%; viability at 72 h, 100 µM [10]: 37%; Papp A→B at 2 h, 75 µM [11]: 37 ×10⁻⁶ cm/s; IC50 [12]: 30000 nM
COc1cc2cc(NC(=O)[C@H]3CCC[C@@H](NCc4ccccc4)C3)c(=O)oc2cc1OC (racemic) [listing 2 of 2 here] |  |  |  | Ratio Ki [13]: 4
CN1C(=O)CN=C(c2ccccc2)c2cc(Cl)ccc21 [DIAZEPAM] |  |  |  | efflux ratio at 2 h, 75 µM [8]: 0.7
